Measured values reported in ChEMBL document CHEMBL1146916, “Studies towards the conception of new selective PPARbeta/delta ligands” (Bioorg Med Chem Lett, 2006).
Activity calls are given as the source filed them. No cut-off for these calls is given here.

Key:
[1] = molecular target: T1, Peroxisome proliferator-activated receptor delta (Homo sapiens, UniProt Q03181); assay: (§1) Activity at PPARbeta/delta by luciferase reporter gene transactivation assay in COS7 cells; format: functional, cell-based, COS-7
T1 sequence (Q03181 whole entry): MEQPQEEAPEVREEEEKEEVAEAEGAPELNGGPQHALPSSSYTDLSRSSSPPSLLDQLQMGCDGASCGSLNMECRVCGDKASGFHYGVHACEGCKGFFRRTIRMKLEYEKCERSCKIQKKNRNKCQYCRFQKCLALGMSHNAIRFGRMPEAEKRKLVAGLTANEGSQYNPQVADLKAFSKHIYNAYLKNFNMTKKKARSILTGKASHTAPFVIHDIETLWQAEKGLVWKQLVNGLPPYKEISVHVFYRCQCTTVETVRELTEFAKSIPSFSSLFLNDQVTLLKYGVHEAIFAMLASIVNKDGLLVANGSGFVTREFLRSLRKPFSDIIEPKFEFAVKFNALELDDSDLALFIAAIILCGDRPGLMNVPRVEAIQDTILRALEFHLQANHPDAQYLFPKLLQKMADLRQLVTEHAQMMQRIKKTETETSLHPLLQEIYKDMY

[2] = molecular target: T2, Peroxisome proliferator-activated receptor alpha (Homo sapiens, UniProt Q07869); assay: (§2) Activity at PPARalpha by luciferase reporter gene transactivation assay in COS7 cells; format: functional, cell-based, COS-7
T2 sequence (Q07869 whole entry): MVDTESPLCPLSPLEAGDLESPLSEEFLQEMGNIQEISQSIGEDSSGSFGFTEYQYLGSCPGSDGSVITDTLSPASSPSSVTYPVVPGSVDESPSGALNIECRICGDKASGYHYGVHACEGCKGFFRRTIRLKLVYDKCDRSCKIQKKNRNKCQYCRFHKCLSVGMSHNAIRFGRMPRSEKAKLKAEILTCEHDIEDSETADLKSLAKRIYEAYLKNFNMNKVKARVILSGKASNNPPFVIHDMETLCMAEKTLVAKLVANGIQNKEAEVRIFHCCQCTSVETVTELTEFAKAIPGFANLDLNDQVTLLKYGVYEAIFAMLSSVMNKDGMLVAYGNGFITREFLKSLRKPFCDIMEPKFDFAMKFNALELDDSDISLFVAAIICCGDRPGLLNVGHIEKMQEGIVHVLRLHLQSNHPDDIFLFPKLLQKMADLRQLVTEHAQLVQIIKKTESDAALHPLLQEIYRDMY

[3] = molecular target: T3, Peroxisome proliferator-activated receptor alpha (Homo sapiens) (UniProt Q07869); assay: Activity at PPARalpha by luciferase reporter gene transactivation assay in COS7 cells relative to WY-14643 at 10 uM; format: functional, cell-based; settings: COS-7
T3 sequence (whole entry): T2 sequence (Q07869 whole entry)
In short: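 Cos-7 cells were transiently transfected, using PEI in OptiMEM for 3 h at 37 °C, with the pG5-TK-pGL3 luciferase reporter, pGAL4hPPARa (Gal4 DBD–human PPARα LBD) and pCMV-β-galactosidase. Cells were reseeded in 96-well plates and treated for 16 h in DMEM with 0.2% FCS at 10 µM–10 nM. Luciferase was normalized to β-galactosidase, and maximal activity was expressed versus the WY14.643 positive control. Experiments were run at least three times.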

[4] = molecular target: T4, Peroxisome proliferator-activated receptor gamma (Homo sapiens, UniProt P37231); assay: Activity at PPARgamma by luciferase reporter gene transactivation assay in COS7 cells; format: functional, cell-based, COS-7
T4 sequence (P37231 whole entry): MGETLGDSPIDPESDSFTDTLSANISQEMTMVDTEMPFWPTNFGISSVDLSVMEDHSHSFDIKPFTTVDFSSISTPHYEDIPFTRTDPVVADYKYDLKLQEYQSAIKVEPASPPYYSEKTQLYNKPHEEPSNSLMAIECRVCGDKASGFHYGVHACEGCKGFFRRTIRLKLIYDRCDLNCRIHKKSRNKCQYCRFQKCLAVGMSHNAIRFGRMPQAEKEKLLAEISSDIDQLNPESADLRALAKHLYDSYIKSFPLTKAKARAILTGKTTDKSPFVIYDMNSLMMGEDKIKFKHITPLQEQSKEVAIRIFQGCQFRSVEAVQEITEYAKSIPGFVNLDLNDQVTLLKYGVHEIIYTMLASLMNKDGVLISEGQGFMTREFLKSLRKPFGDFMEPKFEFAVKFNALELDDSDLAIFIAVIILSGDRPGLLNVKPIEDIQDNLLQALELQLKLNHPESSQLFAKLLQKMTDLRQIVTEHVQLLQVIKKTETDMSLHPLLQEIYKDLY

[5] = molecular target: T5, Peroxisome proliferator-activated receptor delta (Homo sapiens) (UniProt Q03181); assay: as §1; format: functional, cell-based; settings: COS-7
T5 sequence (whole entry): T1 sequence (Q03181 whole entry)

[6] = molecular target: T3, Peroxisome proliferator-activated receptor alpha (Homo sapiens); assay: as §2; format: functional, cell-based; settings: COS-7
Homo sapiens = species: Homo sapiens; assay: Selectivity for human PPARdelta over human PPARalpha
In short: (§3)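 The selectivity ratio is taken from EC50 values measured in Cos-7 cells transiently transfected with the pG5-TK-pGL3 luciferase reporter plus Gal4 DBD–human PPARβ/δ, PPARα or PPARγ LBD chimeras and β-galactosidase control. Cells were treated for 16 h in 0.2% FCS DMEM at 10 µM–10 nM. EC50s were fitted from β-gal-normalized luciferase and are means of three experiments.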

[7] = molecular target: PPAR delta/gamma (Homo sapiens) (UniProt P37231+Q03181); assay: Selectivity for human PPARdelta over human PPARgamma; format: protein assay; in short: as §3

EC50 [1] [nM] | EC50 [2] [nM] | Activity [3] [%] | EC50 [4] [nM] | Activity [5] | Activity [6] | Selectivity ratio [7] | SMILES | Selectivity ratio (Homo sapiens)
98 | 1400 | 49 | 1190 | – | – | – | CCCc1cc(C(F)(F)F)ccc1OCCCOc1ccc(OCC(=O)OC)cc1 | –
– | – | – | – | inactive | inactive | – | CC(=O)c1ccc(OCCCOc2ccc(OCC(=O)O)cc2)cc1 | –
– | – | 452 | – | – | – | – | Cc1cc(SCc2sc(-c3ccc(C(F)(F)F)cc3)nc2C)ccc1OCC(=O)O | –
125 | 977 | – | 1820 | – | – | 15 | CCCc1c(OCCCOc2ccc(OCC(=O)O)cc2)ccc(C(C)=O)c1O | 8
1050 | – | – | – | – | inactive | – | CCCc1ccccc1OCCCOc1ccc(OCC(=O)OC)cc1 | –
457 | 1070 | 32 | 288 | – | – | – | CCCc1c(OCCCOc2ccc(OCC(=O)OC)cc2)ccc(C(C)=O)c1O | –
16 | 1010 | 85 | 1260 | – | – | – | CCCc1cc(C(F)(F)F)ccc1OCCCOc1ccc(OCC(=O)OC)c(C)c1 | –
– | – | – | – | inactive | inactive | – | COC(=O)COc1ccc(OCCCOc2cccc(O)c2)cc1 | –
10000 | – | – | – | – | inactive | – | CC(=O)c1ccc(OCCCOc2ccc(OCC(=O)O)cc2)cc1O | –

SMILES | EC50 [1] [nM] | EC50 [2] [nM] | Activity [3] [%] | EC50 [4] [nM] | Activity [5] | Activity [6] | Selectivity ratio [7] | Selectivity ratio (Homo sapiens)
CCCc1c(OCCCOc2ccc(OCC(=O)OC)cc2)cnc(C(C)=O)c1O | 82 | 8390 | 64 | 757 | – | – | – | –
CCCc1cc(C(F)(F)F)ncc1OCCCOc1ccc(OCC(=O)O)c(C)c1 | 15 | 1330 | 136 | 1580 | – | – | – | > 100
CCCc1cc(C(F)(F)F)ccc1OCCCOc1ccc(OCC(=O)O)c(C)c1 | 7 | 103 | 40 | 153 | – | – | – | –
